How the values were obtained:
[1] = test system: Human immunodeficiency virus 1; assay: Antiviral activity against HIV1 NL4.3 infected in human MT4 cells assessed as reduction in virus-induced cytopathic effect preincubated for 30 mins followed by viral infection and measured after 5 days by MTS assay; assay type: functional, organism-based; settings: Human immunodeficiency virus 1, NL4.3, MT4
[2] = Cytotoxicity against human MT4 cells assessed as reduction in cell viability measured after 5 days by MTS/PES assay; assay type: cell-based
Procedure, shortened: (§1)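 MT-4 cells (RPMI-1640, 10% FCS, 1% L-glutamine) pre-incubated 30 min at 37 °C with compound, then infected with HIV-1 NL4.3 or HIV-2 ROD according to stock TCID50. After 5 days, CPE scored microscopically and viability read by MTS/PES at A490 to derive EC50; cytotoxicity measured by MTS/PES at 5 days in the same cells. SI = CC50/EC50. Mean ± S.D. of at least 3 experiments.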

[3] = Selectivity index, ratio of CC50 for human MT4 cells to EC50 for HIV1 NL4.3 infected in human MT4 cells; assay type: toxicity, cell-based; settings: read-out: Ratio CC50/EC50; procedure, shortened: as §1
[4] = Selectivity index, ratio of CC50 for human MT4 cells to EC50 for HIV-1 NL4.3 infected in human MT4 cells
[5] = test system: Human immunodeficiency virus 2; assay: Antiviral activity against HIV-2 ROD infected in human MT4 cells assessed as reduction in virus-induced cytopathic effect preincubated for 30 mins followed by viral infection and measured after 5 days by MTS assay; settings: Human immunodeficiency virus 2, ISOLATE ROD
Enterovirus A71 = assay: Antiviral activity against Enterovirus A 71 BrCr infected in human RD cells assessed as reduction in virus-induced cytopathic effect preincubated for 1 day followed by viral infection and measured after 3 days by MTS/PMS method; assay type: functional, organism-based; settings: strain BRCR
Procedure, shortened: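 RD cells seeded in 96-well plates; next day serial compound dilutions plus virus at low MOI added. Incubation at 37 °C, 5% CO₂ until full CPE in untreated infected controls (3 days). Viability read by MTS/PMS; EC50 as 50% inhibition of virus-induced death from dose-response curves. CC50 from uninfected treated cells in the same setup; SI = CC50/EC50.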

O=C(CCC(CCC(=O)NC(Cc1cn(Cc2ccc(F)cc2)c2ccccc12)C(=O)O)(CCC(=O)NC(Cc1cn(Cc2ccc(F)cc2)c2ccccc12)C(=O)O)[N+](=O)[O-])NC(Cc1cn(Cc2ccc(F)cc2)c2ccccc12)C(=O)O (configuration not stated)
EC50 [1]: 43 µM | CC50 at 120 h [2]: > 100 µM | selectivity ratio [3]: > 2.3 | selectivity ratio [4]: > 2.3 | EC50 [5]: 34 µM

O=C(CCC(CCC(=O)NC(Cc1c[nH]c2ccccc12)C(=O)O)(CCC(=O)NC(Cc1c[nH]c2ccccc12)C(=O)O)[N+](=O)[O-])NC(Cc1c[nH]c2ccccc12)C(=O)O (configuration not stated)
EC50 [1]: > 100 µM | CC50 at 120 h [2]: > 100 µM | EC50 (Enterovirus A71): > 120 µM | EC50 [5]: > 100 µM

COc1ccc(-c2[nH]c3ccccc3c2CC(NC(=O)CCC(CCC(=O)NC(Cc2c(-c3ccc(OC)cc3)[nH]c3ccccc23)C(=O)O)(CCC(=O)NC(Cc2c(-c3ccc(OC)cc3)[nH]c3ccccc23)C(=O)O)[N+](=O)[O-])C(=O)O)cc1 (configuration not stated)
EC50 [1]: > 9.3 µM | CC50 at 120 h [2]: 9.3 µM | EC50 (Enterovirus A71): > 86.6 µM | EC50 [5]: > 9.3 µM

O=C(CCC(CCC(=O)NC(Cc1c(-c2ccc([N+](=O)[O-])cc2)[nH]c2ccccc12)C(=O)O)(CCC(=O)NC(Cc1c(-c2ccc([N+](=O)[O-])cc2)[nH]c2ccccc12)C(=O)O)[N+](=O)[O-])NC(Cc1c(-c2ccc([N+](=O)[O-])cc2)[nH]c2ccccc12)C(=O)O (configuration not stated)
EC50 [1]: 41 µM | CC50 at 120 h [2]: > 100 µM | selectivity ratio [3]: > 2 | EC50 (Enterovirus A71): 28.8 µM | EC90 (Enterovirus A71): 58.2 µM | selectivity ratio [4]: > 2 | EC50 [5]: 43 µM

O=C(CCC(CCC(=O)NC(Cc1c(-c2ccccc2)[nH]c2ccccc12)C(=O)O)(CCC(=O)NC(Cc1c(-c2ccccc2)[nH]c2ccccc12)C(=O)O)[N+](=O)[O-])NC(Cc1c(-c2ccccc2)[nH]c2ccccc12)C(=O)O (configuration not stated)
EC50 [1]: 19 µM | CC50 at 120 h [2]: 83 µM | selectivity ratio [3]: 4.4 | EC50 (Enterovirus A71): > 100 µM | selectivity ratio [4]: 4.4 | EC50 [5]: > 83 µM

O=C(CCC(CCC(=O)NC(Cc1cn(Cc2ccccc2)c2ccccc12)C(=O)O)(CCC(=O)NC(Cc1cn(Cc2ccccc2)c2ccccc12)C(=O)O)[N+](=O)[O-])NC(Cc1cn(Cc2ccccc2)c2ccccc12)C(=O)O (configuration not stated)
EC50 [1]: 49 µM | CC50 at 120 h [2]: > 100 µM | selectivity ratio [3]: > 2 | selectivity ratio [4]: > 2 | EC50 [5]: 38 µM

O=C(CCC(CCC(=O)NC(Cc1c(-c2ccc(Br)cc2)[nH]c2ccccc12)C(=O)O)(CCC(=O)NC(Cc1c(-c2ccc(Br)cc2)[nH]c2ccccc12)C(=O)O)[N+](=O)[O-])NC(Cc1c(-c2ccc(Br)cc2)[nH]c2ccccc12)C(=O)O (configuration not stated)
EC50 [1]: > 30 µM | CC50 at 120 h [2]: 30 µM | EC50 (Enterovirus A71): 65.2 µM | EC50 [5]: > 30 µM

CN[C@@H]1[C@H](O[C@@H]2OC[C@@H](O)[C@H](O)[C@H]2O)[C@@H](O)[C@H](O[C@H]2c3cc(C)c(C(=O)N[C@H](C)C(=O)O)c(O)c3-c3c(cc4c(c3O)C(=O)c3cc(OC)cc(O)c3C4=O)[C@@H]2O)O[C@@H]1C [PRADIMICIN A]
EC50 [1]: 3.3 µM | CC50 at 120 h [2]: > 100 µM | selectivity ratio [3]: > 30.3 | selectivity ratio [4]: > 30.3

O=C(CCC(CCC(=O)NC(Cc1cn(Cc2ccc(C(=O)O)cc2)c2ccccc12)C(=O)O)(CCC(=O)NC(Cc1cn(Cc2ccc(C(=O)O)cc2)c2ccccc12)C(=O)O)[N+](=O)[O-])NC(Cc1cn(Cc2ccc(C(=O)O)cc2)c2ccccc12)C(=O)O (configuration not stated)
EC50 [1]: 41 µM | CC50 at 120 h [2]: > 100 µM | selectivity ratio [3]: > 2.4 | selectivity ratio [4]: > 2.4 | EC50 [5]: 47 µM

O=C(CCOCC(COCCC(=O)NC(Cc1c[nH]c2ccccc12)C(=O)O)(COCCC(=O)NC(Cc1c[nH]c2ccccc12)C(=O)O)COCCC(=O)NC(Cc1c[nH]c2ccccc12)C(=O)O)NC(Cc1c[nH]c2ccccc12)C(=O)O (configuration not stated)
EC50 [1]: > 250 µM | CC50 at 120 h [2]: > 250 µM | EC50 (Enterovirus A71): > 100 µM | EC50 [5]: > 250 µM

O=C(CCOCC(COCCC(=O)NC(Cc1cn(Cc2ccc(C(=O)O)cc2)c2ccccc12)C(=O)O)(COCCC(=O)NC(Cc1cn(Cc2ccc(C(=O)O)cc2)c2ccccc12)C(=O)O)COCCC(=O)NC(Cc1cn(Cc2ccc(C(=O)O)cc2)c2ccccc12)C(=O)O)NC(Cc1cn(Cc2ccc(C(=O)O)cc2)c2ccccc12)C(=O)O (configuration not stated)
EC50 [1]: > 76 µM | CC50 at 120 h [2]: 76 µM | EC50 (Enterovirus A71): > 19.5 µM | EC50 [5]: > 76 µM

From ChEMBL document CHEMBL4321868, “Scaffold Simplification Strategy Leads to a Novel Generation of Dual Human Immunodeficiency Virus and Enterovirus-A71 Entry Inhibitors” (J Med Chem, 2020)
